99 compounds from ChEMBL document CHEMBL4513216, “Probing the Open Global Health Chemical Diversity Library for Multistage-Active Starting Points for Next-Generation Antimalarials” (ACS Infect Dis, 2020) can be followed below.

The nature of the data set: Toxicity liver stage against HepG2, at 10uM. The data set is classed as cell-based. Further details: test concentration 10 uM, cell line HepG2-A16-CD81EGFP. As to conditions: human, HepG2-A16-CD81EGFP cells; read-out: INHIBITION
A digest of the protocol:
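Uninfected HepG2-A16-CD81EGFP cells, 3 × 10^3 per well, 1536-well, plated on prespotted compound at 10 μM final, parasite-free screening media added to match infected plates; puromycin 10 μM positive, DMSO 0.5% negative; run in parallel with 48 h PbLuc assay at 37 °C, 5% CO2; viability by CellTiter-Glo luminescence, normalized to controls.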
Regarding `CC(C)Cc1cc(CC2(NCc3ccccc3Cl)COC2)no1`, the cytotoxicity at 10 µM is -7.55%.

In the case of `Cc1cccnc1CNC[C@H]1Cn2cc(-c3ccccc3)nc2CO1`, the cytotoxicity at 10 µM is -2.56%.

`CN1CCc2cc(C(CNS(=O)(=O)c3cccs3)N3CCCC3)ccc21` (centres undefined): the cytotoxicity at 10 µM came out at 2.66%.

On to `COC(=O)c1ccc(OC)c(Cn2cc(Br)cn2)c1`, for which the cytotoxicity at 10 µM is 3.05%.

As to `Cc1cc(N(C)C)nc(C2COCCN2Cc2nccn2C)n1` (centres undefined), the cytotoxicity at 10 µM is -3.43%.

As for `CCC(=O)N1CCC(c2nc(N3CCCC3)ncc2S(C)(=O)=O)CC1`, the cytotoxicity at 10 µM was determined as 3.86%.

In the case of `COc1ccc(CN(C)CC2(O)CCNC2)cc1` (centres undefined), the cytotoxicity at 10 µM was -1.68%.

As for `CN1CCCC(c2ccnc(C(=O)NC3CC3)c2)C1` (centres undefined), the cytotoxicity at 10 µM was -29.5%.

On to `CCCC(=O)N1CCCCC1c1nccc(C)n1` (centres undefined), for which the cytotoxicity at 10 µM was -21%.

On to `NC(=O)C1(c2cnccn2)CCCN1Cc1ccc(F)c(F)c1` (centres undefined), for which the cytotoxicity at 10 µM is -14%.

Consider `c1ccc(OCCN2CCC(c3nnc(-c4cccnc4)o3)CC2)cc1`, for which the cytotoxicity at 10 µM is -27.9%.

As for `Cc1ccccc1-c1cncc(C2CCN(C(=O)CN(C)C)CC2)n1`, the cytotoxicity at 10 µM came to 3.88%.

As to `CN1CCCC(Cc2cncc(C(=O)NCC3CC3)c2)C1` (centres undefined), the cytotoxicity at 10 µM is -3.99%.

In the case of `COc1cccc([S+]([O-])CC(=O)NCc2cc(F)cc(F)c2)c1` (centres undefined), the cytotoxicity at 10 µM is -0.491%.

Take `CCCc1c(C(=O)N2CCN(c3nccc(OC)n3)CC2)cnn1C`: the cytotoxicity at 10 µM was 17.2%.

For `O=C1CCCN1CCCN1CCCC(Cn2cncn2)C1` (centres undefined), the cytotoxicity at 10 µM is -1.82%.

For the compound `CCN(Cc1ccoc1)c1ncc(S(N)(=O)=O)s1`, the cytotoxicity at 10 µM worked out at 5.73%.

Turning to `CC(NC(=O)N1CCc2sccc2C1)c1nncn1C` (centres undefined), the cytotoxicity at 10 µM is -8.6%.

Turning to `O=C(c1cc2c([nH]c1=O)CCC2)N1CCCC1c1ccc(F)cc1` (centres undefined), the cytotoxicity at 10 µM was -6.14%.

Consider `CN(Cc1ccncc1)C(=O)CCNS(=O)(=O)c1cccnc1`, for which the cytotoxicity at 10 µM came to 0.541%.

Regarding `Cc1cc(Br)oc1C(=O)N1CCN(CC(N)=O)CC1`, the cytotoxicity at 10 µM stood at 0.658%.

For `CC(=O)N1CCC(c2nc(Cc3ccccc3)no2)C1` (centres undefined), the cytotoxicity at 10 µM was determined as 5.15%.

On to `CCCS(=O)(=O)NCC(C)(O)c1ccsc1` (centres undefined), for which the cytotoxicity at 10 µM is -1.7%.

For the compound `O=C(Nc1nnc(C(F)F)s1)N[C@H](CCO)c1ccccc1`, the cytotoxicity at 10 µM stood at 1.88%.

Regarding `Cc1cc(C(=O)NC2(c3cccc(F)c3)CCOCC2)no1`, the cytotoxicity at 10 µM amounted to 1.42%.

Take `CCOc1cc(C)nc(N2CCN(C(=O)c3cc(Cl)c[nH]3)CC2)n1`: the cytotoxicity at 10 µM amounted to 6.81%.

As for `COc1ccc2c(c1)C(=O)N(C)C1(CCN(C(=O)OC(C)(C)C)CC1)N2`, the cytotoxicity at 10 µM worked out at 25.1%.

For `COc1cccc2c1N(Cc1nc3c(cnn3C)c(=O)[nH]1)CCC2`, the cytotoxicity at 10 µM is -4.15%.

Take `CCN(CC)S(=O)(=O)N1CCCC1c1nnc2n1CCCCC2` (centres undefined): the cytotoxicity at 10 µM is -6.83%.

`Cc1noc(C)c1CNc1cccc(C(=O)N2CCCC(O)C2)c1` (centres undefined): the cytotoxicity at 10 µM was -6.08%.

As for `CS(=O)(=O)CCCN1CCOC2(CCc3ccccc32)C1` (centres undefined), the cytotoxicity at 10 µM was -5.14%.

`Cc1cc(=O)n(C)cc1NC(=O)NCc1cccc(F)c1`: the cytotoxicity at 10 µM is -5.3%.

With `OC(CN(Cc1ccccc1)Cc1cscn1)c1ccco1` (centres undefined), the cytotoxicity at 10 µM was determined as 5.04%.

In the case of `CN(C(=O)COC1CCCC1)C1CCN(CC2CCOC2)CC1` (centres undefined), the cytotoxicity at 10 µM was -9.98%.

As for `NC(=O)CN1CCCC1c1ccccc1Br` (centres undefined), the cytotoxicity at 10 µM is 4.01%.

In the case of `COc1ccnc(N(C)Cc2ccccc2O)n1`, the cytotoxicity at 10 µM amounted to 2.29%.

In the case of `Cc1ccsc1CNc1ccc(C(=O)N2CCNC(=O)C2)cn1`, the cytotoxicity at 10 µM stood at 7.04%.

Consider `Cc1noc(C)c1CN(C)Cc1nc(N)c2ccccc2n1`, for which the cytotoxicity at 10 µM was determined as 8.85%.

Regarding `COc1ccccc1C1(CNCc2cccc(C#N)c2)CCOCC1`, the cytotoxicity at 10 µM is 6.37%.

Turning to `CNC(=O)c1ccc(Cn2ccnc2S(C)(=O)=O)cc1`, the cytotoxicity at 10 µM is -3.83%.

For `O=C(NCC1(Sc2ccccc2)CC1)c1c[nH]nn1`, the cytotoxicity at 10 µM was -17.9%.

`O=C(c1ccc2c(c1)CCO2)N1CCN(c2ncccn2)CC1`: the cytotoxicity at 10 µM was determined as 8.92%.

As to `Cc1cccnc1CSCCCNS(C)(=O)=O`, the cytotoxicity at 10 µM is -15.1%.

On to `N#Cc1ccccc1CN(CC(N)=O)C1CCCC1`, for which the cytotoxicity at 10 µM came to 10.4%.

As for `CC(C)COC1CCN(S(=O)(=O)Cc2cccc(F)c2)CC1`, the cytotoxicity at 10 µM was -2.11%.

`Cc1cc(CS(=O)(=O)c2ccccc2)no1`: the cytotoxicity at 10 µM was found to be 10.5%.

Consider `CC(C)CS(=O)(=O)CC(=O)N(C)Cc1ccc(OC(F)F)cc1`, for which the cytotoxicity at 10 µM was determined as 1.13%.

Consider `O=C(c1cc(Cl)cc(Cl)c1)N1CCN(c2nccs2)CC1`, for which the cytotoxicity at 10 µM is -5.69%.

As for `COc1cccc2c1OCC(NC(=O)NCc1cccs1)C2` (centres undefined), the cytotoxicity at 10 µM was -11%.

Regarding `CC(C)CNC(=O)C1=NOC2(CCN(Cc3cccc(C#N)c3)C2)C1` (centres undefined), the cytotoxicity at 10 µM came out at 8.37%.

On to `COCCC1COC2(CCN(C(=O)c3cccn3C)CC2)C1` (centres undefined), for which the cytotoxicity at 10 µM is -80.7%.

On to `COCCO[C@H]1CCN(C(=O)c2cnccn2)[C@H]1Cc1ccncc1`, for which the cytotoxicity at 10 µM was -70.3%.

`CN1CCN(Cc2ccncc2)Cc2cccnc21`: the cytotoxicity at 10 µM is -72.7%.

On to `COCc1cnc2n1CCN(C(=O)c1ocnc1C)C2C` (centres undefined), for which the cytotoxicity at 10 µM is -1.91%.

`O=c1cc(Cn2cncn2)nc2n1CCCN(Cc1ccoc1)C2`: the cytotoxicity at 10 µM came out at 3.37%.

Turning to `CC(C)Nc1nc(N2CCOCC2)nc2c1CN(CC(=O)N(C)C)CC2`, the cytotoxicity at 10 µM was determined as 7.77%.

For the compound `O=C(N1CCCC1)N1CCN(CC2CC2)c2ncccc2C1`, the cytotoxicity at 10 µM turned out to be 6.51%.

On to `Fc1cccc(CN2CCO[C@H]3[C@@H](OCc4ccccn4)CC[C@@H]32)c1`, for which the cytotoxicity at 10 µM was -0.902%.

As to `c1ccc(SCCN2CCCC(Cn3ccnc3)C2)cc1` (centres undefined), the cytotoxicity at 10 µM stood at 2.92%.

As to `Cc1ccc(N2CCC(c3cc(Cc4ccccc4)n[nH]3)CC2)nn1`, the cytotoxicity at 10 µM is 3.53%.

With `COc1ccccc1CN1C(=O)O[C@@H]2CN(c3nc(C)cnc3C)C[C@@H]21`, the cytotoxicity at 10 µM stood at 1.06%.

As for `CCn1ccnc1CN(C)C1CCCN(CCCc2ccccc2)C1` (centres undefined), the cytotoxicity at 10 µM is 7.35%.

`COCCn1ccnc1C1CCCN(C(=O)CSc2nnc(C)o2)C1` (centres undefined): the cytotoxicity at 10 µM is -4.3%.

In the case of `CCN(CC)C(=O)[C@@H]1C[C@@H](NC(=O)c2cccn2C2CC2)CN1C`, the cytotoxicity at 10 µM was -5.94%.

On to `COC(C)(C)CNC(=O)C1CCC(=O)N(C2CCCC2)C1` (centres undefined), for which the cytotoxicity at 10 µM was -6.52%.

Turning to `CCN(Cc1noc(CC(C)C)n1)C[C@]1(O)CCCN2CCCC[C@@H]21`, the cytotoxicity at 10 µM was -6.91%.

With `c1cncc(CN2CCCC(Nc3ncnc4c3CCNCC4)C2)c1` (centres undefined), the cytotoxicity at 10 µM came to 4.42%.

As to `CS(=O)(=O)N1CC[C@]2(O)CCN(c3ccnc(N)n3)C[C@@H]2C1`, the cytotoxicity at 10 µM is 21%.

With `COCC(=O)N1CCC(C(=O)N(C)CCCc2nccn2C)CC1`, the cytotoxicity at 10 µM is -1.81%.

For the compound `COc1cnc(N2CCN(C)CC2)nc1-c1ccnn1C`, the cytotoxicity at 10 µM came out at 0.868%.

On to `Cc1cnc(NCCCN2CCCCC2CO)nc1` (centres undefined), for which the cytotoxicity at 10 µM is -7.17%.

Take `Nc1cc(-c2cc[nH]n2)nc(N2CCCC2)n1`: the cytotoxicity at 10 µM stood at 1.56%.

As to `Cc1ccsc1-c1nccn1CCN1CCCOC1=O`, the cytotoxicity at 10 µM is -4.68%.

Regarding `CCOc1ccccc1OCCN(C)Cc1nccn1C`, the cytotoxicity at 10 µM was -3.8%.

As for `COCc1ncc(CN(Cc2ccco2)C(C)C(C)C)cn1` (centres undefined), the cytotoxicity at 10 µM is -0.0832%.

For `CN1CCN(Cc2ccccc2Oc2nccc3occc23)CC1`, the cytotoxicity at 10 µM was 5.83%.

In the case of `NCC1Cc2cc(-c3nccc(N4CCC(O)CC4)n3)cc(F)c2O1` (centres undefined), the cytotoxicity at 10 µM came to 14.2%.

`CN(C)c1nc2n(c(=O)n1)CCN2C(=O)Nc1ccccc1`: the cytotoxicity at 10 µM was determined as 4.73%.

On to `CS(=O)(=O)N1CCC(c2nnc(CN3CCCC3)n2C2CC2)CC1`, for which the cytotoxicity at 10 µM is -6.6%.

`N#Cc1ccc(CNCCn2cccn2)c(F)c1`: the cytotoxicity at 10 µM is -4.22%.

As to `COCCOc1ccc(C(=O)N2CCCC(n3cncn3)C2)cn1` (centres undefined), the cytotoxicity at 10 µM is -11.7%.

`O=C(CCNc1ncccn1)NCCOc1ccc2c(c1)CCC2`: the cytotoxicity at 10 µM was -4.54%.

As to `Cc1cc(C)n(CC2CN(CCOc3cccc(C#N)c3)CCO2)n1` (centres undefined), the cytotoxicity at 10 µM was -10.9%.

`Cc1ccc(-c2cc(CNC(=O)N3CCOC(C)C3)on2)cc1` (centres undefined): the cytotoxicity at 10 µM is -6.09%.

`Cc1noc(C(C)N2CCN(CCCN3CCCC3=O)CC2)n1` (centres undefined): the cytotoxicity at 10 µM was -2.73%.

For `CCc1noc(C(C)N2CCN(Cc3nc(C)c(C)o3)CC2)n1` (centres undefined), the cytotoxicity at 10 µM was -1.71%.

As to `CC1CCCN(C(=O)CCc2cccnc2)C1` (centres undefined), the cytotoxicity at 10 µM is -3.4%.

With `Cn1nccc1C1CCN(CC(O)c2cccc(F)c2)CC1` (centres undefined), the cytotoxicity at 10 µM was -11.8%.

With `CN(c1ccc(C(C)(C)C)cc1)S(=O)(=O)c1cc(C(=O)O)cs1`, the cytotoxicity at 10 µM was -6.19%.

Take `CC(C)c1cc(NC(=O)CN2CCNC(=O)C2)on1`: the cytotoxicity at 10 µM is -11.6%.

For the compound `O=S(=O)(CCNC1CCc2ncnn2C1)c1ccccc1` (centres undefined), the cytotoxicity at 10 µM was -5.58%.

As to `CN(C)c1ncc(-c2cncnc2)c(C2CNCCO2)n1` (centres undefined), the cytotoxicity at 10 µM amounted to 1.69%.

In the case of `O=C(C[C@@H]1COC[C@H]2CN(C3CCCC3)C[C@@H]12)NCc1cccnc1`, the cytotoxicity at 10 µM stood at 6.84%.

With `Cn1cc(CN2CCc3ccc(=O)n(Cc4ccncc4)c3CC2)cn1`, the cytotoxicity at 10 µM was 3.97%.

As for `CN(C)c1ncnc2c1CCN(C(=O)c1cccnc1)CC2`, the cytotoxicity at 10 µM is -79.8%.

As to `Cc1cc(CN2C[C@@H]3COC[C@]3(CNC(=O)c3ccco3)C2)no1`, the cytotoxicity at 10 µM is -71.1%.

In the case of `O=C(C1CC(F)(F)C1)N1C[C@@H]2CN(CC3CCCC3)CCO[C@@H]2C1`, the cytotoxicity at 10 µM is -8.02%.

On to `O=c1[nH]c2cn(-c3cccc(F)c3)c(=O)n2n1Cc1ccccc1Cl`, for which the cytotoxicity at 10 µM was found to be 4.9%.

Consider `CC(C)(C)C(N)C1=NC(=C2N=CN=N2)NO1` (centres undefined), for which the cytotoxicity at 10 µM is -16.9%.
